Published values from different studies.
Compare with care: the assays were run in different laboratories.
BRAF: Serine/threonine-protein kinase B-raf (BRAF, Homo sapiens, UniProt P15056)

SMILES	target	read-out	action	technique	tested at	measurement	value
Cc1nn(C)cc1-c1nc2c(N3CCN(Cc4ccc(Cl)cc4)CC3)c(Cl)cnc2[nH]1	Serine/threonine-protein kinase B-raf (BRAF, Homo sapiens, UniProt P15056, V600E)	binding	–	competition with immobilised ligand	1 µM	remaining binding	100%
Cn1cc(-c2cccc(N3CCc4c(sc5c4CC(C)(C)C5)C3=O)c2CO)cc(Nc2ccncn2)c1=O	BRAF	enzyme activity	inhibitor	–	1 µM	inhibition	21%
Cn1cncc1[C@@](O)(COc1ccc(C#N)cc1-c1ccc(OC(F)(F)F)cc1)c1ccc(C#N)cc1	BRAF	cell-free assay	–	competition with immobilised ligand	1 µM	remaining binding	100%
Cn1cc(-c2cc(F)cc(N3CCn4c(cc5c4CCCC5)C3=O)c2CO)cc(Nc2ccc(N3CCN(C4COC4)CC3)cn2)c1=O	BRAF	enzyme activity	inhibitor	–	0.1 µM	inhibition	7%
N#CC1(c2ccccn2)CCN(Cc2cc(C(=O)O)c(=O)n3ccccc23)CC1	BRAF	cell-free assay	–	competition with immobilised ligand	1 µM	remaining binding	93%
Nc1ncc(-c2nc(N3CCOCC3)nc(N3CCOCC3)n2)c(C(F)F)n1	BRAF	binding	–	competition with immobilised ligand	10 µM	remaining binding	36%
COc1ncccc1-c1cnn2ccc(N3CCN(C(=O)OC(C)C)CC3)nc12	BRAF	binding	–	competition with immobilised ligand	1 µM	remaining binding	100%
C#Cc1n[nH]c2c(-c3cn(C(C)c4ccccn4)c(=O)[nH]c3=O)cc(F)cc12 (centres unmarked)	BRAF	enzyme activity	inhibitor	–	1 µM	inhibition	-2.7%
O=c1[nH]c2ccccc2n1C1CCN(Cc2ccc(-c3[nH]c4cc5ncnc5cc4nc3-c3ccccc3)cc2)CC1	BRAF	cell-free assay	–	–	0.5 µM	remaining signal	101%
C#Cc1n[nH]c2c(-c3cn([C@@H](C)c4ccccc4)c(=O)[nH]c3=O)cc(F)cc12	BRAF	enzyme activity	inhibitor	–	0.1 µM	inhibition	-2.9%
CNS(=O)(=O)Nc1nccc(Cc2c(C)c3ccc(Oc4ncccn4)cc3oc2=O)c1F	BRAF	cell-free assay	–	competition with immobilised ligand	10 µM	inhibition	89%
